# Assay results published in ChEMBL document CHEMBL2417530, “Coumarin derivatives protect against ischemic brain injury in rats” (Eur J Med Chem, 2013).
# The source made the active and inactive calls. The rule behind the calls is not given here.
# How the values were obtained:
# PC-12 = assay: Neuroprotective activity in rat PC12 cells assessed as attenuation of oxygen-glucose deprivation-induced cellular damage at 10 uM by MTT assay relative to control; assay type: functional
# How it was run: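 PC12 cells were seeded at 5×10^3/well for 24 h. OGD insult was low-glucose medium plus 5 mM sodium dithionite for 24 h, given together with 10 µM compound. MTT (5 mg/mL) was added for 4 h and absorbance read at 570 nm. Viability was expressed as % of full-medium control; n = 3.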
# [1] = Cytotoxicity against rat PC12 cells assessed as cell proliferation at 10 uM by MTT assay relative to control; assay type: cell-based, PC-12; conditions: read-out: Activity
# How it was run: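 PC12 cells were grown in DMEM with 5% FBS, 5% horse serum and 2 mM glutamine at 37 °C, 5% CO2. They were seeded at 5×10^3 cells/well for 24 h, then exposed to 10 µM compound in full medium. Viability was read by MTT (5 mg/mL, 4 h) at 570 nm as % of control absorbance; n = 3.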
# Rattus norvegicus [2] = assay: In vivo neuroprotective activity in Sprague-Dawley rat transient middle cerebral artery occlusion model assessed as reduction of infarct size at 6 mg/kg, iv measured 24 hrs post reperfusion by TTC staining assay relative to vehicle-treated control; assay type: functional
# How it was run: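 Male Sprague-Dawley rats, 7 weeks, 260–280 g, under 10% chloral hydrate ip. Right MCA occluded 60 min by tip-burned 4-0 nylon thread via common carotid, then reperfused. Saline or drug given iv at reperfusion, ethanol as cosolvent. Killed 24 h later; six 2 mm slices in 1% TTC in PBS, 37 °C, 30 min. Infarct area traced as % of total area; n = 12.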
# Rattus norvegicus [3] = assay: In vivo neuroprotective activity in Sprague-Dawley rat transient middle cerebral artery occlusion model assessed as reduction of brain-water content at 6 mg/kg, iv measured 24 hrs post reperfusion; assay type: functional, organism-based; design: dose 6 mg/kg
# How it was run: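 Male SD rats (7 weeks, 260-280 g) had 60 min transient right MCA occlusion with a nylon filament, then reperfusion. Saline or drug (1.5, 3.0, 6.0 mg/kg) was injected iv at reperfusion. Animals without neurological deficit were replaced. At 24 h brains were oven-dried at 110 °C for 24 h, and water content was taken as (wet−dry)/wet; n = 12.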
smiles,measurement,setting,value
CCCCCCCNC(=O)N1CCN(c2c(C)c3c(O)cc(O)cc3oc2=O)CC1,Activity,PC-12,43.4%
same,viability at 10 µM,[1],99.3%
Cc1c(N2CCN(C(=O)Nc3ccc(OC(F)(F)F)cc3)CC2)c(=O)oc2cc(O)cc(O)c12,Activity,PC-12,48.7%
same,viability at 10 µM,[1],99.5%
CCCCCCCCOc1cc(O)cc2oc(=O)c(N3CCN(C)CC3)c(C)c12,Activity,PC-12,15.6%
same,viability at 10 µM,[1],59.4%
CCC(CC)CN1CCN(c2c(C)c3c(O)cc(O)cc3oc2=O)CC1,Activity,PC-12,49.5%
same,viability at 10 µM,[1],102%
CCCCNC(=S)N1CCN(c2c(C)c3c(O)cc(O)cc3oc2=O)CC1,Activity,PC-12,48.9%
same,viability at 10 µM,[1],103%
Cc1c(N2CCN(C)CC2)c(=O)oc2cc(O)cc(OC3CCOC3)c12 (configuration not stated),Activity,PC-12,52%
same,viability at 10 µM,[1],107%
Cc1c(N2CCNCC2)c(=O)oc2cc(O)cc(O)c12,Activity,PC-12,46.4%
same,viability at 10 µM,[1],96.3%
COc1cc(OC)c2c(C)c(N3CCN(C)CC3)c(=O)oc2c1,Activity,PC-12,49.6%
same,viability at 10 µM,[1],100%
Cc1c(N2CCN(C)CC2)c(=O)oc2cc(O)cc(OCCN3CCCCC3)c12,Activity,PC-12,24.9%
same,viability at 10 µM,[1],144%
Cc1c(N2CCN(C)CC2)c(=O)oc2cc(O)cc(OCCc3ccccn3)c12,Activity,PC-12,48.2%
same,viability at 10 µM,[1],152%
Cc1cccc(N2CCN(c3c(C)c4c(O)cc(O)cc4oc3=O)CC2)c1C,Activity,PC-12,47.1%
same,viability at 10 µM,[1],103%
COc1ccc(COc2ccc3c(C)c(N4CCN(C)CC4)c(=O)oc3c2)cc1,Activity,PC-12,44.2%
same,viability at 10 µM,[1],136%
Cc1c(N2CCN(C)CC2)c(=O)oc2cc(O)cc(OCc3nccs3)c12,Activity,PC-12,54.7%
same,viability at 10 µM,[1],108%
Cc1c(N2CCN(C(=O)NCc3ccccc3)CC2)c(=O)oc2cc(O)cc(O)c12,Activity,PC-12,49.6%
same,viability at 10 µM,[1],102%
C=CC(=O)N1CCN(c2c(C)c3c(O)cc(O)cc3oc2=O)CC1,Activity,PC-12,48.3%
same,viability at 10 µM,[1],98.5%
Cc1c(N2CCN(Cc3ccccc3)CC2)c(=O)oc2cc(O)cc(O)c12,Activity,PC-12,44.4%
same,viability at 10 µM,[1],100%
CCN1CCN(c2c(C)c3c(O)cc(O)cc3oc2=O)CC1,Activity,PC-12,46.4%
same,viability at 10 µM,[1],101%
Cc1c(N2CCN(C)CC2)c(=O)oc2cc(O)cc(OCc3ccccn3)c12,Activity,PC-12,44.2%
same,viability at 10 µM,[1],116%
Cc1c(N2CCN(C(=O)Nc3ccc(F)cc3)CC2)c(=O)oc2cc(O)cc(O)c12,Activity,PC-12,46.3%
same,viability at 10 µM,[1],104%
Cc1c(N2CCN(C)CC2)c(=O)oc2cc(O)ccc12,Activity,PC-12,44.8%
same,viability at 10 µM,[1],99%
Cc1c(N2CCN(C)CC2)c(=O)oc2cc(O)cc(OCCN3CCOCC3)c12,Activity,PC-12,56.9%
same,viability at 10 µM,[1],108%
CC1=NN(c2ccccc2)C(=O)C1,Activity,Rattus norvegicus [2],Active
same,Activity,Rattus norvegicus [3],Active
Cc1c(CCN2CCN(C)CC2)c(=O)oc2cc(O)cc(O)c12,Activity,PC-12,45.9%
same,viability at 10 µM,[1],102%
CCOc1cc(O)cc2oc(=O)c(N3CCN(C)CC3)c(C)c12,Activity,PC-12,33.9%
same,viability at 10 µM,[1],167%
Cc1c(N2CCN(C)CC2)c(=O)oc2cc(OCCc3cccs3)ccc12,Activity,PC-12,43.7%
same,viability at 10 µM,[1],110%
Cc1c(N2CCN(C)CC2)c(=O)oc2cc(O)cc(O)c12,Activity,PC-12,52.7%
same,viability at 10 µM,[1],107%
Cc1c(N2CCN(C(=O)/C=C/c3ccccc3)CC2)c(=O)oc2cc(O)cc(O)c12,Activity,PC-12,45.9%
same,viability at 10 µM,[1],104%
Cc1cc(O)c2c(C)c(N3CCN(C)CC3)c(=O)oc2c1,Activity,PC-12,47.3%
same,viability at 10 µM,[1],99.5%
Cc1c(N2CCN(C)CC2)c(=O)oc2cc(O)cc(OC3CCCCC3)c12,Activity,PC-12,36.1%
same,viability at 10 µM,[1],177%
Cc1c(N2CCN(C)CC2)c(=O)oc2cc3c(cc12)OCO3,Activity,PC-12,47.9%
same,viability at 10 µM,[1],101%
CC(=O)Nc1ccc(S(=O)(=O)N2CCN(c3c(C)c4c(O)cc(O)cc4oc3=O)CC2)cc1,Activity,PC-12,44.5%
same,viability at 10 µM,[1],98.1%
Cc1c(N2CCN(C)CC2)c(=O)oc2cc(O)cc(OC3CCN(C)CC3)c12,Activity,PC-12,19.9%
same,viability at 10 µM,[1],139%
Cc1c(N2CCN(C)CC2)c(=O)oc2cc(O)cc(OCCc3cccs3)c12,Activity,PC-12,39.1%
same,viability at 10 µM,[1],178%
Cc1c(N2CCN(c3cccc(C(F)(F)F)c3)CC2)c(=O)oc2cc(O)cc(O)c12,Activity,PC-12,46.5%
same,viability at 10 µM,[1],103%
Cc1c(N2CCN(C(c3ccc(F)cc3)c3ccc(F)cc3)CC2)c(=O)oc2cc(O)cc(O)c12,Activity,PC-12,47.8%
same,viability at 10 µM,[1],102%
Cc1c(N2CCN(Cc3cc4c(cc3Cl)OCO4)CC2)c(=O)oc2cc(O)cc(O)c12,Activity,PC-12,44.6%
same,viability at 10 µM,[1],97.2%
COc1ccc2c(C)c(N3CCN(C)CC3)c(=O)oc2c1,Activity,PC-12,43.7%
same,viability at 10 µM,[1],100%
CC(=O)Oc1cc(OC(C)=O)c2c(C)c(N3CCN(C)CC3)c(=O)oc2c1,Activity,PC-12,46.6%
same,viability at 10 µM,[1],102%
Cc1c(N2CCN(C(=O)Nc3ccc(C(C)C)cc3)CC2)c(=O)oc2cc(O)cc(O)c12,Activity,PC-12,46.3%
same,viability at 10 µM,[1],97.3%
Cc1c(N2CCN(C)CC2)c(=O)oc2cc(O)cc(OCCCN)c12,Activity,PC-12,40.5%
same,viability at 10 µM,[1],107%
CCCCOc1cc(O)cc2oc(=O)c(N3CCN(C)CC3)c(C)c12,Activity,PC-12,46.2%
same,viability at 10 µM,[1],197%
